Laboratory results from PMC9710334 (BMJ Open Gastroenterology, 2022).
“And” between values parts separate entries of the source, which are not always exact repeats. Equal values may be shown once. “Also recorded” adds a separate entry of the source.

What was measured:
[1] = test system: patients with advanced primary biliary cholangitis; experiment: Phase 1 trial: adverse events graded by CTCAE v4.0, safety and tolerability; format: in vivo, human
In short: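 Seven advanced PBC patients (stage III or higher) received OP-724 iv at 280 (n=6) or 380 (n=1) mg/m2 over 4 hours, twice weekly for 12 cycles, after a single dose given 7 days before cycle 1. AEs and laboratory results were recorded throughout and graded by CTCAE v4.0. The primary endpoint was SAEs where drug causality could not be excluded.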

[2] = Plasma pharmacokinetics of OP-724 and C-82 after OP-724 infusion; format: in vivo, human; details: for OP-724 AUC0-24h / OP-724 Cmax / OP-724 Tmax / OP-724 T1/2: plasma
In short: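 A single iv dose of 280 or 380 mg/m2 was infused over 4 hours. Blood was drawn predose, at 30 min and 1, 2 and 4 hours after dosing, then 1, 5 and 20 hours after the infusion ended. Plasma parent and metabolite C-82 were quantified. […] Values are mean±SD.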

[3] = test system: patients with advanced PBC; experiment: Liver stiffness; format: in vivo, human
In short: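 Patients aged 20–74 years with PBC and Scheuer stage III or higher fibrosis on screening biopsy received iv OP-724 at 280 or 380 mg/m2 over 4 hours, twice weekly for 12 cycles. Liver stiffness was measured by FibroScan, and the Child-Pugh score, MELD score and Enhanced Liver Fibrosis score were determined. Prespecified change was from baseline to 12 weeks. Analysis was descriptive, mean±SD, with no statistical testing.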

[4] = test system: cholestatic liver fibrosis models; details: cited from earlier work
[5] = OP-724 280 mg/m^2/4 hours, Max, N=6
[6] = OP-724 280 mg/m^2/4 hours, Median, N=6
[7] = OP-724 280 mg/m^2/4 hours, Min, N=6
[8] = single OP-724 iv infusion 280 mg/m^2/4 hours, Mean, N=6
[9] = single OP-724 iv infusion 380 mg/m^2/4 hours, Mean, N=1
[10] = before and after administration
[11] = patient P101-07, 12 weeks, baseline 5
[12] = patient P101-08, 12 weeks, baseline 6

Structure (SMILES): C[C@H]1[C@H]2N(C(=O)CN(C)N2C(=O)NCc2ccccc2)[C@@H](Cc2ccc(OP(=O)(O)O)cc2)C(=O)N1Cc1cccc2cccnc12 [OP-724]
- Infusion site extravasation, Grades 3–5, patients n (%) ([1]; 380 mg/m^2/4 hours (n=1)): 0
- Nasopharyngitis, Grade 2, patients n (%) ([1]; 380 mg/m^2/4 hours (n=1)): 0
- Nasopharyngitis, Grades 3–5, patients n (%) ([1]; 380 mg/m^2/4 hours (n=1)): 0
- Nausea, Grade 1, patients n (%) ([1]; 380 mg/m^2/4 hours (n=1)): 0
- Nausea, Grade 2, patients n (%) ([1]; 380 mg/m^2/4 hours (n=1)): 0
- Nausea, Grades 3–5, patients n (%) ([1]; 380 mg/m^2/4 hours (n=1)): 0
- Open angle glaucoma, Grade 1, patients n (%) ([1]; 380 mg/m^2/4 hours (n=1)): 0
- Open angle glaucoma, Grade 2, patients n (%) ([1]; 380 mg/m^2/4 hours (n=1)): 0
- Open angle glaucoma, Grades 3–5, patients n (%) ([1]; 380 mg/m^2/4 hours (n=1)): 0
- Renal impairment, Grade 1, patients n (%) ([1]; 380 mg/m^2/4 hours (n=1)): 0
- Renal impairment, Grade 2, patients n (%) ([1]; 380 mg/m^2/4 hours (n=1)): 0
- Renal impairment, Grades 3–5, patients n (%) ([1]; 380 mg/m^2/4 hours (n=1)): 0
- Tooth fracture, Grade 1, patients n (%) ([1]; 380 mg/m^2/4 hours (n=1)): 0
- Tooth fracture, Grade 2, patients n (%) ([1]; 380 mg/m^2/4 hours (n=1)): 0
- Tooth fracture, Grades 3–5, patients n (%) ([1]; 380 mg/m^2/4 hours (n=1)): 0
- Vomiting, Grade 1, patients n (%) ([1]; 380 mg/m^2/4 hours (n=1)): 0
- Vomiting, Grade 2, patients n (%) ([1]; 380 mg/m^2/4 hours (n=1)): 0
- Vomiting, Grades 3–5, patients n (%) ([1]; 380 mg/m^2/4 hours (n=1)): 0
- incidence of SAEs (primary endpoint) ([1]; all patients (0/7), 280 or 380 mg/m^2/4 hours iv two times weekly, 12 weeks): 0%
- patients who developed general/systemic disorder and administration site status ([1]; all patients (3/7)): 42.9%
- patients who developed hepatobiliary system disorder ([1]; all patients (3/7)): 42.9%
- patients who developed gastrointestinal disorder ([1]; all patients (4/7)): 57.1%
- occurrence rate of side effects ([1]; all patients (6/7)): 85.7%
- occurrence rate of AEs ([1]; all patients (7/7)): 100%
- abdominal discomfort (most common AEs) ([1]; all seven patients): 29%
- abnormal hepatic function (most common AEs) ([1]; all seven patients): 43%
- recommended dosage ([1]; iv infusion two times weekly for 12 weeks, patients with advanced PBC): 280 mg/m^2/4 hours
- emetogenicity ([1]; managed with standard-of-care antiemetics): mildly or moderately emetogenic
- grade of drug-induced liver injury leading to withdrawal ([1]; one patient in the 380 mg/m^2/4 hours cohort): grade 2
- serious adverse events (in words) ([1]; seven patients, 280 or 380 mg/m^2/4 hours iv two times weekly, 12 weeks): did not occur; also recorded: no SAE was observed
- deaths related to drug administration ([1]; seven patients, administration period): no deaths related to drug administration were observed
- fragility fractures ([1]; this study): no fragility fractures were recorded
- OP-724 AUC0-24h [2, 5]: 9210 ng･h/mL
- OP-724 Cmax [2, 5]: 2460 ng/mL
- OP-724 Tmax [2, 5]: 4 h
- OP-724 AUC0-24h [2, 6]: 6340 ng･h/mL
- OP-724 Cmax [2, 6]: 2000 ng/mL
- OP-724 Tmax [2, 6]: 2 h
- OP-724 AUC0-24h [2, 7]: 3880 ng･h/mL
- OP-724 Cmax [2, 7]: 1080 ng/mL
- OP-724 Tmax [2, 7]: 0.5 h
- OP-724 T1/2 ([2]; single OP-724 iv infusion 280 mg/m^2/4 hours, Mean, N=4): 26.3 min
- OP-724 AUC0-24h [2, 8]: 6420±1910 ng･h/mL and 6420 ng･h/mL
- OP-724 Cmax [2, 8]: 1850 ng/mL
- OP-724 Tmax [2, 8]: 1.9 h
- OP-724 AUC0-24h [2, 9]: 10200 ng·h/mL
- OP-724 Cmax [2, 9]: 3980 ng/mL
- OP-724 T1/2 [2, 9]: 29.8 min
- OP-724 Tmax [2, 9]: 1 h
- time after initiating administration at which plasma OP-724 reached Cmax ([2]; single dose, all patients): 0.5 to 4 h
- change in mean CP score ([3]; 12 weeks after administration): no changes
- change in mean MELD score ([3]; 12 weeks after administration): no changes
- change in Enhanced Liver Fibrosis score [3, 10]: no significant change
- change in liver stiffness by FibroScan [3, 10]: no significant change
- ELF score ([3]; patient P101-01, 12 weeks, baseline 1.2): 0.9
- Child-Pugh score ([3]; patient P101-01, 12 weeks, baseline 6): 7
- FibroScan ([3]; patient P101-01, 12 weeks, baseline 9.1): 8.9 kPa
- MELD score ([3]; patient P101-01, 12 weeks, baseline 15): 15
- ELF score ([3]; patient P101-02, 12 weeks, baseline 0.78): 0.24
- MELD score ([3]; patient P101-02, 12 weeks, baseline 2): 2
- Child-Pugh score ([3]; patient P101-02, 12 weeks, baseline 6): 6
- FibroScan ([3]; patient P101-02, 12 weeks, baseline 40.3): 33.8 kPa
- ELF score ([3]; patient P101-04, 12 weeks, baseline 2.46): 3.16
- MELD score ([3]; patient P101-04, 12 weeks, baseline 6): 8
- Child-Pugh score ([3]; patient P101-04, 12 weeks, baseline 7): 7
- FibroScan ([3]; patient P101-04, 12 weeks, baseline 26.3): 23.6 kPa
- Child-Pugh score [3, 11]: 5
- MELD score [3, 11]: 5
- FibroScan ([3]; patient P101-07, 12 weeks, baseline 11.6): 9.2 kPa
- ELF score ([3]; patient P101-07, 12 weeks, baseline −0.1): −0.07
- ELF score ([3]; patient P101-08, 12 weeks, baseline 0.96): 1.48
- Child-Pugh score [3, 12]: 6
- MELD score [3, 12]: 6
- FibroScan ([3]; patient P101-08, 12 weeks, baseline 22.3): 36.3 kPa
- antifibrotic effect [4]: exerts an antifibrotic effect
